Measurements taken from PubChem BioAssay AID623966 (The Scripps Research Institute Molecular Screening Center, 2012).
Several values for one entry are separate records, joined by “and”; a condition that tells them apart may be missing. Equal entries are not always repeated. Activity calls are given as the source filed them.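 Rule for the calls: active = compounds that push a bacterial single-strand DNA binding protein off labeled DNA, with IC50 up to 50 micromolar; inactive = the rest.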

Target: Single-stranded DNA-binding protein (Escherichia coli (strain K12)) (UniProt P0AGE0)
Assay: displacement of E. coli SSB from DNA, late-stage follow-up, selectivity assay for HCV NS3 helicase inhibitor project, biochemical, fluorescence polarization (AID 623966)
Settings: E. coli SSB / Cy5-dT15 DNA
Summary of the method: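 material = E. coli SSB (ssDNA-binding protein), Cy5-labelled dT15 DNA | input = 20 nM SSB | medium = MOPS pH 7.5 buffer with MgCl2, BSA, Tween20, DTT | probe or stimulus = 5 nM Cy5-dT15 DNA | detection = fluorescence polarization of Cy5 label | evaluation = percent SSB displacement (100 minus percent binding), IC50 from normalized dose-response fits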

Sequence of Single-stranded DNA-binding protein (Escherichia coli (strain K12)) (P0AGE0 whole entry, looked up): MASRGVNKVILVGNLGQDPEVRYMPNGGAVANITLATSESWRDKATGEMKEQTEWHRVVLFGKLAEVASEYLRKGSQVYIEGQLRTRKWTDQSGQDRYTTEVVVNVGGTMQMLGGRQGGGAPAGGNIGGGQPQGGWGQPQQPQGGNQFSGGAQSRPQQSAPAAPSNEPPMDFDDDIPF

Row | SMILES | IC50
1 | Cc1ccc2nc(-c3ccc(NC(=O)c4ccc(NC(=O)Nc5ccccc5)cc4)cc3)sc2c1S(=O)(=O)O | 20 µM
2 | Cc1ccc2nc(-c3ccc(NC(=O)c4ccc(NC(=O)c5ccccc5)cc4)cc3)sc2c1S(=O)(=O)O | inactive
3 | Cc1ccc2nc(-c3ccc(NC(=O)c4ccc(NC(=O)c5ccc(C(F)(F)F)cc5)cc4)cc3)sc2c1S(=O)(=O)O | 23 µM
4 | Cc1ccc2nc(-c3ccc4nc(-c5ccc(NC(=O)c6ccc7nc(-c8ccc(NC(=O)OCC9c%10ccccc%10-c%10ccccc%109)cc8)sc7c6)cc5)sc4c3)sc2c1S(=O)(=O)O | 5 µM
5 | Cc1ccc2nc(-c3ccc4nc(-c5ccc(NC(=O)Nc6ccc(Cl)cc6)cc5)sc4c3)sc2c1S(=O)(=O)O | 5 µM
6 | Cc1ccc(NC(=O)Nc2ccc(-c3nc4ccc(-c5nc6ccc(C)c(S(=O)(=O)O)c6s5)cc4s3)cc2)cc1 | 10 µM
7 | Cc1ccc2nc(-c3ccc(NC(=O)c4ccc(NC(=O)OCC5c6ccccc6-c6ccccc65)cc4)cc3)sc2c1S(=O)(=O)O | 27 µM
8 | Cc1ccc2nc(-c3ccc4nc(-c5ccc(N(C)C(=O)c6ccc7ccccc7c6)cc5)sc4c3)sc2c1S(=O)(=O)O | 9 µM
9 | COc1ccc(S(=O)(=O)Nc2ccc(-c3nc4ccc(-c5nc6ccc(C)c(S(=O)(=O)O)c6s5)cc4s3)cc2)cc1 | 10 µM
10 | Cc1ccc2nc(-c3ccc(NC(=O)c4ccc(NC(=S)Nc5ccccc5)cc4)cc3)sc2c1S(=O)(=O)O | 23 µM
11 | Cc1ccc2nc(-c3ccc(NC(=O)c4ccc(NC(=O)c5ccc(N)cc5)cc4)cc3)sc2c1S(=O)(=O)O | 17 µM
12 | Cc1ccc2nc(-c3ccc(NC(=O)c4ccc(NC(=O)c5ccc(NC(=O)OCC6c7ccccc7-c7ccccc76)cc5)cc4)cc3)sc2c1S(=O)(=O)O | 7 µM
13 | CC(=O)Nc1ccc(-c2nc3ccc(-c4nc5ccc(C)c(S(=O)(=O)O)c5s4)cc3s2)cc1 | 17 µM
14 | COc1ccc(NC(=O)Nc2ccc(-c3nc4ccc(-c5nc6ccc(C)c(S(=O)(=O)O)c6s5)cc4s3)cc2)cc1 | 4 µM
15 | Cc1ccc2nc(-c3ccc(NC(=O)c4ccc(NS(=O)(=O)c5ccccc5)cc4)cc3)sc2c1S(=O)(=O)O | > 100 µM (inactive)
16 | Cc1ccc2nc(-c3ccc4nc(-c5ccc(NCc6ccccc6)cc5)sc4c3)sc2c1S(=O)(=O)O | 5 µM
17 | Cc1ccc2nc(-c3ccc4nc(-c5ccc(NC(=O)c6ccc7nc(-c8ccc(N)cc8)sc7c6)cc5)sc4c3)sc2c1S(=O)(=O)O | 3 µM
18 | Cc1ccc2nc(-c3ccc4nc(-c5ccc(NC(=O)c6ccc(NC(=O)OCC7c8ccccc8-c8ccccc87)cc6)cc5)sc4c3)sc2c1S(=O)(=O)O | > 100 µM (inactive)
19 | Cc1ccc2nc(-c3ccc4nc(-c5ccc(NC(=S)Nc6ccccc6)cc5)sc4c3)sc2c1S(=O)(=O)O | 7 µM
20 | Cc1ccc2nc(-c3ccc4nc(-c5ccc(NC(=O)Nc6ccccc6)cc5)sc4c3)sc2c1S(=O)(=O)O | 6 µM
21 | Cc1ccc2nc(-c3ccc4nc(-c5ccc(NC(=O)c6ccc(CNC(=O)OCC7c8ccccc8-c8ccccc87)cc6)cc5)sc4c3)sc2c1S(=O)(=O)O | inactive
22 | Cc1ccc2nc(-c3ccc4nc(-c5ccc(NC(=O)c6cccc7ccccc67)cc5)sc4c3)sc2c1S(=O)(=O)O | 9 µM

Now from value to molecule:

Row | IC50 | SMILES
23 | inactive | Cc1ccc2nc(-c3ccc4nc(-c5ccc(NC(=O)c6cccc(C(F)(F)F)c6F)cc5)sc4c3)sc2c1S(=O)(=O)O
24 | 10 µM | Cc1ccc2nc(-c3ccc4nc(-c5ccc(NC(=O)c6ccc(C(F)(F)F)c(F)c6)cc5)sc4c3)sc2c1S(=O)(=O)O
25 | 14 µM | Cc1ccc2nc(-c3ccc4nc(-c5ccc(NC(=O)c6cc(F)ccc6C(F)(F)F)cc5)sc4c3)sc2c1S(=O)(=O)O
26 | > 100 µM (inactive) | Cc1ccc2nc(-c3ccc4nc(-c5ccc(NC(=O)c6cccnc6)cc5)sc4c3)sc2c1S(=O)(=O)O
27 | 2 µM | COC(=O)c1ccc(C(=O)Nc2ccc(-c3nc4ccc(-c5nc6ccc(C)c(S(=O)(=O)O)c6s5)cc4s3)cc2)cc1
28 | > 100 µM (inactive) | Cc1ccc2nc(-c3ccc4nc(-c5ccc(NC(=O)c6cc(F)cc(C(F)(F)F)c6)cc5)sc4c3)sc2c1S(=O)(=O)O
29 | 5 µM | Cc1ccc(C(=O)Nc2ccc(-c3nc4ccc(-c5nc6ccc(C)c(S(=O)(=O)O)c6s5)cc4s3)cc2)cc1
30 | > 100 µM (inactive) | Cc1ccc2nc(-c3ccc4nc(-c5ccc(NC(=O)c6ccc(Cl)c(Cl)c6)cc5)sc4c3)sc2c1S(=O)(=O)O
31 | 36 µM | Cc1ccc2nc(-c3ccc4nc(-c5ccc(NC(=O)c6cc(C(F)(F)F)cc(C(F)(F)F)c6)cc5)sc4c3)sc2c1S(=O)(=O)O
32 | 4 µM | Cc1ccc2nc(-c3ccc4nc(-c5ccc(NC(=O)c6ccccc6)cc5)sc4c3)sc2c1S(=O)(=O)O
33 | 14 µM | Cc1ccc2nc(-c3ccc4nc(-c5ccc(NC(=O)c6ccc(F)cc6)cc5)sc4c3)sc2c1S(=O)(=O)O
34 | 11 µM | Cc1ccc2nc(-c3ccc4nc(-c5ccc(NC(=O)Nc6ccc(F)cc6)cc5)sc4c3)sc2c1S(=O)(=O)O
35 | 46 µM | Cc1ccc2nc(-c3ccc4nc(-c5ccc(NC(=O)c6ccc(Cl)cc6)cc5)sc4c3)sc2c1S(=O)(=O)O
36 | 27 µM | Cc1ccc2nc(-c3ccc4nc(-c5ccc(NC(=O)c6ccc(Br)cc6)cc5)sc4c3)sc2c1S(=O)(=O)O
37 | > 100 µM (inactive) | Cc1ccc2nc(-c3ccc4nc(-c5ccc(NC(=O)c6cccc(Cl)c6)cc5)sc4c3)sc2c1S(=O)(=O)O
38 | 13 µM | Cc1ccc2nc(-c3ccc4nc(-c5ccc(NC(=O)c6c(F)cccc6C(F)(F)F)cc5)sc4c3)sc2c1S(=O)(=O)O
39 | 15 µM | Cc1ccc2nc(-c3ccc4nc(-c5ccc(NC(=O)Nc6ccc(C(F)(F)F)cc6)cc5)sc4c3)sc2c1S(=O)(=O)O
40 | > 100 µM (inactive) | Cc1ccc2nc(-c3ccc4nc(-c5ccc(NC(=O)c6cccc(C(F)(F)F)c6)cc5)sc4c3)sc2c1S(=O)(=O)O
41 | 4 µM | Cc1ccc2nc(-c3ccc4nc(-c5ccc(NC(=O)c6ccc(C(F)(F)F)cc6)cc5)sc4c3)sc2c1S(=O)(=O)O
42 | 12 µM | Cc1ccc2nc(-c3ccc4nc(-c5ccc(NC(=O)c6cc(C(F)(F)F)ccc6F)cc5)sc4c3)sc2c1S(=O)(=O)O
43 | 3 µM | Cc1ccc2nc(-c3ccc4nc(-c5ccc(NC(=O)c6ccc(N)cc6)cc5)sc4c3)sc2c1S(=O)(=O)O
44 | 2 µM | COc1ccc(C(=O)Nc2ccc(-c3nc4ccc(-c5nc6ccc(C)c(S(=O)(=O)O)c6s5)cc4s3)cc2)cc1
45 | 22 µM and 28 µM | Cc1ccc2nc(-c3ccc4nc(-c5ccc(NC(=O)c6ccc7ccccc7c6)cc5)sc4c3)sc2c1S(=O)(=O)O
46 | 32 µM | Cc1ccc2nc(-c3ccc4nc(-c5ccc(NC(=O)c6ccc(C(C)(C)C)cc6)cc5)sc4c3)sc2c1S(=O)(=O)O
47 | 4 µM | Cc1ccc2nc(-c3ccc4nc(-c5ccc(NC(=O)c6ccc(N(C)C)cc6)cc5)sc4c3)sc2c1S(=O)(=O)O
48 | 13 µM | Cc1ccc2nc(-c3ccc4nc(-c5ccc(NC(=O)c6ccccc6C(F)(F)F)cc5)sc4c3)sc2c1S(=O)(=O)O
49 | inactive | Cc1ccc2nc(-c3ccc4nc(-c5ccc(NC(=O)c6ccncc6)cc5)sc4c3)sc2c1S(=O)(=O)O
